Active and inactive are the calls of the source. The rule behind the calls is not given here.
Key:
Canis familiaris [1] = experiment: Saluretic activity in the dog measured as concentration of Na+ in urinary excretion (2 animals/dose) at (dose 1.56 mg/Kg, po); type: functional, Canis lupus familiaris, Urine
Procedure, shortened: (§1)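 Male beagles trained to rest on a table and to accept stomach tube and catheter. Food withdrawn 24 h before, tap water ad libitum. Bladder emptied by catheter, then 20 mL/kg tap water by stomach tube. Catheterized hourly up to 8 h with 4 mL/kg water orally each time; first 2 h urine served as control. Oral dosing after second catheterization. Pooled 1–6 h urine; Na⁺/K⁺ by flame photometry, Cl⁻ argentometrically.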

Canis familiaris [2] = experiment: Diuretic activity in the dog (2 animals/dose) at (dose 1.56 mg/Kg), when administered perorally; type: functional, Canis lupus familiaris, Urine
Procedure, shortened: (§2)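 Trained male beagles, fasted 24 h with tap water ad libitum. Bladder emptied by catheter, then 20 mL/kg tap water by stomach tube, with 4 mL/kg water at each hourly catheterization up to 8 h. The first 2 h of urine served as control. Oral dosing came after the second catheterization, and 1–6 h urine was pooled. Na⁺ and K⁺ were measured by flame photometry, Cl⁻ argentometrically, in mequiv/kg.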

Canis familiaris [3] = experiment: Saluretic activity in the dog measured as concentration of K+ in urinary excretion (2 animals/dose) at (dose 1.56 mg/Kg, po); type: functional, Canis lupus familiaris, Urine; procedure, shortened: as §1
Canis familiaris [4] = experiment: Saluretic activity in the dog measured as concentration of Cl - in urinary excretion (2 animals/dose) at (dose 1.56 mg/Kg, po); type: functional, Canis lupus familiaris, Urine
Procedure, shortened: (§3)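 Male beagles trained to the procedures, food withdrawn 24 h before, tap water ad libitum. Bladder emptied by catheter, then 20 mL/kg tap water by stomach tube, plus 4 mL/kg orally at each hourly catheterization up to 8 h. The first 2 h of urine served as control. Compound given orally after the second catheterization. Urine from 1–6 h post-dose pooled; Na⁺ and K⁺ by flame photometry, Cl⁻ argentometrically, in mequiv/kg.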

Rattus norvegicus [5] = organism: Rattus norvegicus; experiment: Diuretic activity in the rats, determined by a modified Lipschitz test; type: functional, Urine
Procedure, shortened: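 Modified Lipschitz test: rats deprived of water 24 h, grouped in threes of similar weight in diuresis funnels. Oral dose of 50 mg/kg, suspended in 2% starch solution, by stomach tube.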

Rattus norvegicus [6] = organism: Rattus norvegicus; experiment: Saluretic activity in the rat measured as concentration of chloride in urine; type: functional
Procedure, shortened: (§4)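 Rats deprived of food 24 h, water ad libitum, dosed 50 mg/kg by stomach tube as suspension in 2% starch, no extra water load. Groups of three in diuresis funnels; urine over first 5 h collected. Na⁺ and K⁺ by flame photometry, Cl⁻ argentometrically; expressed as mequiv/kg.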

Rattus norvegicus [7] = organism: Rattus norvegicus; experiment: Saluretic activity in the rat measured as concentration of K+ in urine; type: functional; procedure, shortened: as §4
[8] = It is the ratio, measured as saluretic activity in the dog as concentration of Na+ in urinary excretion (dose 1.56 mg/Kg, po) to that of K; type: functional, Urine; procedure, shortened: as §2
[9] = It is the ratio, measured as saluretic activity in the dog as concentration of Cl- in urinary excretion (dose mg/Kg, po) to that of (Na+)+(K+); type: functional, Urine; procedure, shortened: as §2
Rattus norvegicus [10] = organism: Rattus norvegicus; experiment: Saluretic activity in the rat measured as concentration of Na+ in urine; type: functional; procedure, shortened: as §4
Canis familiaris [11] = experiment: Sailuric activity in the dog measured as concentration of Cl - in urinary excretion (2 animals/dose) at (dose 1.56 mg/Kg, po); type: functional, Canis lupus familiaris, Urine; procedure, shortened: as §3
Canis familiaris [12] = experiment: Sailuric activity in the dog measured as concentration of K+ in urinary excretion (2 animals/dose) at (dose 1.56 mg/Kg, po); type: functional, Canis lupus familiaris, Urine; procedure, shortened: as §3
Canis familiaris [13] = experiment: Sailuric activity in the dog measured as concentration of Na+ in urinary excretion (2 animals/dose) at (dose 1.56 mg/Kg, po); type: functional, Canis lupus familiaris, Urine; procedure, shortened: as §3
[14] = It is the ratio, measured as saluretic activity in the dog as concentration of Cl- in urinary excretion (dose 1.56 mg/Kg, po) to that of (Na+)+(K+); type: functional, Urine; procedure, shortened: as §2
[15] = It is the ratio, measured as saluretic activity in the dog as concentration of Na+ in urinary excretion (dose 1.56mg/Kg, po) to that of K; type: functional, Urine; procedure, shortened: as §2
Canis familiaris [16] = experiment: Saluretic activity in the dog measured as concentration of Na+ in urinary excretion (2 animals/dose) at (dose 1.56 mg/Kg, perorally); type: functional, Canis lupus familiaris, Urine; procedure, shortened: as §1
Canis familiaris [17] = experiment: Saluretic activity in the dog measured as concentration of Na+ in urinary excretion (2 animals/dose) at (dose 12.5 mg/Kg, perorally); type: functional, Canis lupus familiaris, Urine; procedure, shortened: as §1
Canis familiaris [18] = experiment: Diuretic activity in the dog (2 animals/dose) at (dose 12.5 mg/Kg), when administered perorally; type: functional, Canis lupus familiaris, Urine; procedure, shortened: as §2
Canis familiaris [19] = experiment: Saluretic activity in the dog measured as concentration of K+ in urinary excretion (2 animals/dose) at (dose 1.56 mg/Kg, perorally); type: functional, Canis lupus familiaris, Urine; procedure, shortened: as §3
Canis familiaris [20] = experiment: Salidiuretic activity on the basis of the 1.56 mg/Kg perorally dog assay; compound was found to be highly active; type: functional, organism-based; conditions: Canis lupus familiaris; Urine
Canis familiaris [21] = experiment: Saluretic activity in the dog measured as concentration of K+ in urinary excretion (2 animals/dose) at (dose 12.5 mg/Kg, perorally); type: functional, Canis lupus familiaris, Urine; procedure, shortened: as §1
Canis familiaris [22] = experiment: Saluretic activity in the dog measured as concentration of Cl - in urinary excretion (2 animals/dose) at (dose 1.56 mg/Kg, perorally); type: functional, Canis lupus familiaris, Urine; procedure, shortened: as §3
Canis familiaris [23] = experiment: Saluretic activity in the dog measured as concentration of Cl - in urinary excretion (2 animals/dose) at (dose 12.5 mg/Kg, perorally); type: functional, Canis lupus familiaris, Urine; procedure, shortened: as §3
[24] = It is the ratio, measured as saluretic activity in the dog as concentration of Cl- in urinary excretion (dose 1.56 mg/Kg, perorally) to that of (Na+)+(K+); type: functional, Urine; procedure, shortened: as §2
[25] = It is the ratio, measured as saluretic activity in the dog as concentration of Na+ in urinary excretion (dose 1.56 mg/Kg, perorally) to that of K; type: functional, Urine; procedure, shortened: as §2
[26] = It is the ratio, measured as saluretic activity in the dog as concentration of Na+ in urinary excretion (dose 12.5 mg/Kg, perorally) to that of K; type: functional, Urine; procedure, shortened: as §2
[27] = It is the ratio, measured as saluretic activity in the dog as concentration of Cl- in urinary excretion (dose 12.5 mg/Kg, perorally) to that of (Na++K+); type: functional, Urine; procedure, shortened: as §2
Rattus norvegicus [28] = experiment: Salidiuretic activity on the basis of the 50 mg/kg perorally rat assay; NA means inactive; conditions: Urine
Canis familiaris [29] = experiment: Saluretic activity in the dog measured as concentration of Na+ in urinary excretion (2 animals/dose) at (dose 12.5 mg/Kg, po); type: functional, Canis lupus familiaris, Urine; procedure, shortened: as §1
Canis familiaris [30] = experiment: Saluretic activity in the dog measured as concentration of K+ in urinary excretion (2 animals/dose) at (dose 12.5 mg/Kg, po); type: functional, Canis lupus familiaris, Urine; procedure, shortened: as §1
Canis familiaris [31] = experiment: Saluretic activity in the dog measured as concentration of Cl - in urinary excretion (2 animals/dose) at (dose 12.5 mg/Kg, po); type: functional, Canis lupus familiaris, Urine; procedure, shortened: as §3
[32] = It is the ratio, measured as saluretic activity in the dog as concentration of Na+ in urinary excretion (dose 12.5 mg/Kg, po) to that of K; type: functional, Urine; procedure, shortened: as §2
[33] = It is the ratio, measured as saluretic activity in the dog as concentration of Na+ in urinary excretion(dose 1.56 mg/kg, p.o.) to that of K; type: functional, Urine; conditions: route oral; procedure, shortened: as §2
[34] = It is the ratio, measured as saluretic activity in the dog as concentration of Cl- in urinary excretion (dose 12.5 mg/Kg, po) to that of (Na++K+); type: functional, Urine; procedure, shortened: as §2

For `NS(=O)(=O)c1cc(S(=O)(=O)[O-])c(NCc2ccco2)cc1[S+]([O-])C1CCCCC1.[Na+]` (centres undefined), the Saluretic activity (Canis familiaris [1]) was 0.59 m equiv 6hr-1 kg-1, the Diuretic activity (Canis familiaris [2]) was 48.4 ml kg-1 6hr-1 and the Saluretic activity (Canis familiaris [3]) was 0.33 m equiv 6hr-1 kg-1. For the same compound, the Saldiuretic activity (Canis familiaris [4]) was 1.27 m equiv 6hr-1 kg-1, the Diuretic activity (Rattus norvegicus [5]) was 1.2 mL/kg and the Saluretic activity (Rattus norvegicus [6]) was 1.7 m equiv 5hr-1 kg-1. The Saluretic activity (Rattus norvegicus [7]) was 1.4 m equiv 5hr-1 kg-1, the Ratio [8] was 1.8 and the Ratio [9] was 1.4. The Saluretic activity (Rattus norvegicus [10]) was 1.3 m equiv 5hr-1 kg-1.

Compound `NS(=O)(=O)c1cc(S(=O)(=O)[O-])c(NCc2ccco2)cc1S(=O)(=O)C1CCCC1.[Na+]` has a Diuretic activity (Canis familiaris [2]) of 58 ml kg-1 6hr-1, a Saldiuretic activity (Canis familiaris [11]) of 5.26 m equiv 6hr-1 kg-1 and a Saldiuretic activity (Canis familiaris [12]) of 1.02 m equiv 6hr-1 kg-1. It also gave a Saluretic activity (Canis familiaris [13]) of 4.24 m equiv 6hr-1 kg-1, a Diuretic activity (Rattus norvegicus [5]) of 4.3 mL/kg and a Saluretic activity (Rattus norvegicus [6]) of 9.5 m equiv 5hr-1 kg-1. It also gave a Saluretic activity (Rattus norvegicus [7]) of 2 m equiv 5hr-1 kg-1, a Ratio [14] of 1 and a Saluretic activity (Rattus norvegicus [10]) of 8 m equiv 5hr-1 kg-1. The Ratio [15] was 4.2.

Compound `NS(=O)(=O)c1cc(S(=O)(=O)[O-])c(NCc2cccs2)cc1Oc1ccccc1.[K+]` has a Saluretic activity (Canis familiaris [16]) of 3.73 m equiv 6hr-1 kg-1, a Saluretic activity (Canis familiaris [17]) of 6.89 m equiv 6hr-1 kg-1 and a Diuretic activity (Canis familiaris [2]) of 58 ml kg-1 6hr-1. The Diuretic activity (Canis familiaris [18]) was 78 ml kg-1 6hr-1, the Saluretic activity (Canis familiaris [19]) was 1.03 m equiv 6hr-1 kg-1 and the Saldiuretic activity (Canis familiaris [20]) was “Active”. The Saldiuretic activity (Canis familiaris [21]) was 1.47 m equiv 6hr-1 kg-1, the Saldiuretic activity (Canis familiaris [22]) was 4.45 m equiv 6hr-1 kg-1 and the Saldiuretic activity (Canis familiaris [23]) was 7.84 m equiv 6hr-1 kg-1. For the same compound, the Diuretic activity (Rattus norvegicus [5]) was 0.8 mL/kg, the Saluretic activity (Rattus norvegicus [6]) was 0.6 m equiv 5hr-1 kg-1 and the Saluretic activity (Rattus norvegicus [7]) was 0.4 m equiv 5hr-1 kg-1. The Ratio [24] was 0.95, the Ratio [25] was 3.6 and the Ratio [26] was 4.7. The Ratio [27] was 0.95, the Saluretic activity (Rattus norvegicus [10]) was 0.8 m equiv 5hr-1 kg-1 and the Diuretic activity (Rattus norvegicus [28]) was “inactive”.

For `NS(=O)(=O)c1cc(S(=O)(=O)[O-])c(NCc2ccco2)cc1S(=O)(=O)c1ccccc1.[K+]`, the Saluretic activity (Canis familiaris [1]) was 0.49 m equiv 6hr-1 kg-1, the Saluretic activity (Canis familiaris [29]) was 4 m equiv 6hr-1 kg-1 and the Diuretic activity (Canis familiaris [2]) was 35.3 ml kg-1 6hr-1. The Diuretic activity (Canis familiaris [18]) was 59.7 ml kg-1 6hr-1, the Saluretic activity (Canis familiaris [30]) was 0.93 m equiv 6hr-1 kg-1 and the Saluretic activity (Canis familiaris [3]) was 0.25 m equiv 6hr-1 kg-1. It also gave a Saldiuretic activity (Canis familiaris [4]) of 1.09 m equiv 6hr-1 kg-1, a Saldiuretic activity (Canis familiaris [31]) of 5.28 m equiv 6hr-1 kg-1 and a Diuretic activity (Rattus norvegicus [5]) of 3.6 mL/kg. The Saluretic activity (Rattus norvegicus [6]) was 9.8 m equiv 5hr-1 kg-1, the Saluretic activity (Rattus norvegicus [7]) was 2.6 m equiv 5hr-1 kg-1 and the Ratio [32] was 4.3. It also gave a Ratio [33] of 2, a Ratio [14] of 1.5 and a Ratio [34] of 1.1. For the same compound, the Saluretic activity (Rattus norvegicus [10]) was 7.1 m equiv 5hr-1 kg-1.
